{"source": "ChEMBL document CHEMBL1152754", "about": "“18F-labeled flavones for in vivo imaging of beta-amyloid plaques in Alzheimer's brains” (Bioorg Med Chem, 2009)", "key": {"[1]": {"assay": "Displacement of [125I]DMFV from amyloid beta (1 to 42) aggregates", "outline": "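Aβ(1-42) aggregated at 0.25 mg/mL in 10 mM sodium phosphate with 1 mM EDTA, pH 7.4, 37 °C for 42 h. Competition: 0.02 nM [125I]DMFV, test compound at 0.2 pM–400 µM, and aggregates in 10% EtOH, incubated 3 h at room temperature. Bound ligand collected on GF/B filters and gamma-counted. IC50 taken from displacement curves; Ki by Cheng-Prusoff using DMFV Kd 12.3 nM.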"}, "Bone [2]": {"system": "Bone", "assay": "Biodistribution in ddY mouse bone at 18.5 kBq, iv after 2 mins", "assay_type": "ADME, organism-based, Bone element", "details": "in vivo", "outline": "(§1)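 Normal ddY mice (5 weeks old, 22–25 g) received 18.5 kBq of 18F-labeled agent by tail-vein injection in 100 µL saline containing 5 µL ethanol. Killed under isoflurane anesthesia at each time point; organs removed and weighed, radioactivity gamma-counted. Expressed as %ID/g, mean ± SD of 4–5 mice per interval.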"}, "Bone [3]": {"system": "Bone", "assay": "Biodistribution in ddY mouse bone at 18.5 kBq, iv after 10 mins", "assay_type": "ADME, organism-based, Bone element", "details": "in vivo", "outline": "as §1"}, "Brain [4]": {"system": "Brain", "assay": "Biodistribution in ddY mouse brain at 18.5 kBq, iv after 2 mins", "assay_type": "ADME, organism-based", "details": "in vivo", "outline": "as §1"}, "Bone [5]": {"system": "Bone", "assay": "Biodistribution in ddY mouse bone at 18.5 kBq, iv after 30 mins", "assay_type": "ADME, organism-based, Bone element", "details": "in vivo, 0.5 h", "outline": "as §1"}, "Blood [6]": {"system": "Blood", "assay": "Biodistribution in ddY mouse blood at 18.5 kBq, iv after 10 mins", "assay_type": "ADME, organism-based", "details": "in vivo", "outline": "as §1"}, "Brain [7]": {"system": "Brain", "assay": "Biodistribution in ddY mouse brain at 18.5 kBq, iv after 30 mins", "assay_type": "ADME, organism-based", "details": "in vivo, 0.5 h", "outline": "as §1"}, "Blood [8]": {"system": "Blood", "assay": "Biodistribution in ddY mouse blood at 18.5 kBq, iv after 2 mins", "assay_type": "ADME, organism-based", "details": "in vivo", "outline": "as §1"}, "Blood [9]": {"system": "Blood", "assay": "Biodistribution in ddY mouse blood at 18.5 kBq, iv after 30 mins", "assay_type": "ADME, organism-based", "details": "in vivo, 0.5 h", "outline": "as §1"}, "Brain [10]": {"system": "Brain", "assay": "Biodistribution in ddY mouse brain at 18.5 kBq, iv after 10 mins", "assay_type": "ADME, organism-based", "details": "in vivo", "outline": "as §1"}, "Bone [11]": {"system": "Bone", "assay": "Biodistribution in ddY mouse bone at 18.5 kBq, iv after 60 mins", "assay_type": "ADME, organism-based, Bone element", "details": "in vivo, 1 h", "outline": "as §1"}, "Brain [12]": {"system": "Brain", "assay": "Biodistribution in ddY mouse brain at 18.5 kBq, iv after 60 mins", "assay_type": "ADME, organism-based", "details": "in vivo, 1 h", "outline": "as §1"}, "Blood [13]": {"system": "Blood", "assay": "Biodistribution in ddY mouse blood at 18.5 kBq, iv after 60 mins", "assay_type": "ADME, organism-based", "details": "in vivo, 1 h", "outline": "as §1"}, "Mus musculus": {"organism": "Mus musculus", "assay": "Binding affinity to amyloid beta (1 to 42) aggregates in Tg2576 mouse brain at 100 uM by fluorescent staining method", "assay_type": "tissue-based", "outline": "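Tg2576 transgenic mice (female, 20 months old) killed by decapitation under isoflurane; brains frozen in powdered dry ice and cut into 10 µm serial cryosections. Sections incubated with a 100 µM solution of fluorescent ligand in 50% ethanol, washed twice for 3 min in 50% ethanol, imaged by fluorescence microscopy (excitation 450–490 nm). Adjacent sections immunostained with anti-β-amyloid monoclonal antibody, DAB chromogen.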"}}, "note": "Active and inactive are the calls of the source. The calls are words filed in the database; no cut-off is given here."}
{"smiles": "CNc1ccc(-c2cc(=O)c3cc(OCCF)ccc3o2)cc1", "values": [{"measurement": "Ki", "setting": "[1]", "value": 99, "unit": "nM"}]}
{"smiles": "CN(C)c1ccc(-c2cc(=O)c3cc(OCCOCCOCC[18F])ccc3o2)cc1", "values": [{"measurement": "Drug uptake", "setting": "Bone [2]", "value": 1.53, "unit": "% ID/g"}, {"measurement": "Drug uptake", "setting": "Bone [3]", "value": 2.38, "unit": "% ID/g"}, {"measurement": "Drug uptake", "setting": "Brain [4]", "value": 2.89, "unit": "% ID/g"}, {"measurement": "Drug uptake", "setting": "Bone [5]", "value": 4.06, "unit": "% ID/g"}, {"measurement": "Drug uptake", "setting": "Blood [6]", "value": 1.5, "unit": "% ID/g"}, {"measurement": "Drug uptake", "setting": "Brain [7]", "value": 1.31, "unit": "% ID/g"}, {"measurement": "Drug uptake", "setting": "Blood [8]", "value": 2.35, "unit": "% ID/g"}, {"measurement": "Drug uptake", "setting": "Blood [9]", "value": 1.4, "unit": "% ID/g"}, {"measurement": "Drug uptake", "setting": "Brain [10]", "value": 2.23, "unit": "% ID/g"}, {"measurement": "Drug uptake", "setting": "Bone [11]", "value": 5.21, "unit": "% ID/g"}, {"measurement": "Drug uptake", "setting": "Brain [12]", "value": 1.37, "unit": "% ID/g"}, {"measurement": "Drug uptake", "setting": "Blood [13]", "value": 1.88, "unit": "% ID/g"}]}
{"smiles": "Nc1ccc(-c2cc(=O)c3cc(OCCF)ccc3o2)cc1", "values": [{"measurement": "Ki", "setting": "[1]", "value": 234, "unit": "nM"}]}
{"smiles": "CN(C)c1ccc(-c2cc(=O)c3cc(OCC[18F])ccc3o2)cc1", "values": [{"measurement": "Drug uptake", "setting": "Bone [2]", "value": 2.02, "unit": "% ID/g"}, {"measurement": "Drug uptake", "setting": "Bone [3]", "value": 2.83, "unit": "% ID/g"}, {"measurement": "Drug uptake", "setting": "Brain [4]", "value": 4.17, "unit": "% ID/g"}, {"measurement": "Drug uptake", "setting": "Bone [5]", "value": 4.51, "unit": "% ID/g"}, {"measurement": "Drug uptake", "setting": "Blood [6]", "value": 2.71, "unit": "% ID/g"}, {"measurement": "Drug uptake", "setting": "Brain [7]", "value": 1.89, "unit": "% ID/g"}, {"measurement": "Drug uptake", "setting": "Blood [8]", "value": 2.8, "unit": "% ID/g"}, {"measurement": "Drug uptake", "setting": "Blood [9]", "value": 2.53, "unit": "% ID/g"}, {"measurement": "Drug uptake", "setting": "Brain [10]", "value": 3.62, "unit": "% ID/g"}, {"measurement": "Drug uptake", "setting": "Bone [11]", "value": 6.21, "unit": "% ID/g"}, {"measurement": "Drug uptake", "setting": "Brain [12]", "value": 2.19, "unit": "% ID/g"}, {"measurement": "Drug uptake", "setting": "Blood [13]", "value": 3.25, "unit": "% ID/g"}]}
{"smiles": "CNc1ccc(-c2cc(=O)c3cc(F)ccc3o2)cc1", "values": [{"measurement": "Ki", "setting": "[1]", "value": 110, "unit": "nM"}]}
{"smiles": "CN(C)c1ccc(-c2cc(=O)c3cc(OCCOCC[18F])ccc3o2)cc1", "values": [{"measurement": "Drug uptake", "setting": "Bone [2]", "value": 1.13, "unit": "% ID/g"}, {"measurement": "Drug uptake", "setting": "Bone [3]", "value": 1.65, "unit": "% ID/g"}, {"measurement": "Drug uptake", "setting": "Brain [4]", "value": 3.54, "unit": "% ID/g"}, {"measurement": "Drug uptake", "setting": "Bone [5]", "value": 2.42, "unit": "% ID/g"}, {"measurement": "Drug uptake", "setting": "Blood [6]", "value": 2.3, "unit": "% ID/g"}, {"measurement": "Drug uptake", "setting": "Brain [7]", "value": 2, "unit": "% ID/g"}, {"measurement": "Drug uptake", "setting": "Blood [8]", "value": 2.09, "unit": "% ID/g"}, {"measurement": "Drug uptake", "setting": "Blood [9]", "value": 2.5, "unit": "% ID/g"}, {"measurement": "Drug uptake", "setting": "Brain [10]", "value": 2.75, "unit": "% ID/g"}, {"measurement": "Drug uptake", "setting": "Bone [11]", "value": 3.74, "unit": "% ID/g"}, {"measurement": "Drug uptake", "setting": "Brain [12]", "value": 2.13, "unit": "% ID/g"}, {"measurement": "Drug uptake", "setting": "Blood [13]", "value": 2.94, "unit": "% ID/g"}]}
{"smiles": "Nc1ccc(-c2cc(=O)c3cc(OCCOCCF)ccc3o2)cc1", "values": [{"measurement": "Ki", "setting": "[1]", "value": 321, "unit": "nM"}]}
{"smiles": "CN(C)c1ccc(-c2cc(=O)c3cc(OCCOCCF)ccc3o2)cc1", "values": [{"measurement": "Ki", "setting": "[1]", "value": 14.4, "unit": "nM"}, {"measurement": "Activity", "setting": "Mus musculus", "value": "Active"}]}
{"smiles": "CN(C)c1ccc(-c2cc(=O)c3cc(OCCOCCOCCF)ccc3o2)cc1", "values": [{"measurement": "Ki", "setting": "[1]", "value": 19.3, "unit": "nM"}, {"measurement": "Activity", "setting": "Mus musculus", "value": "Active"}]}
{"smiles": "CN(C)c1ccc(-c2cc(=O)c3cc(F)ccc3o2)cc1", "values": [{"measurement": "Ki", "setting": "[1]", "value": 73.9, "unit": "nM"}]}
{"smiles": "CNc1ccc(-c2cc(=O)c3cc(OCCOCCF)ccc3o2)cc1", "values": [{"measurement": "Ki", "setting": "[1]", "value": 54.5, "unit": "nM"}]}
{"smiles": "CNc1ccc(-c2cc(=O)c3cc(OCCOCCOCCF)ccc3o2)cc1", "values": [{"measurement": "Ki", "setting": "[1]", "value": 45.1, "unit": "nM"}]}
{"smiles": "CN(C)c1ccc(-c2cc(=O)c3cc(OCCF)ccc3o2)cc1", "values": [{"measurement": "Ki", "setting": "[1]", "value": 5.3, "unit": "nM"}, {"measurement": "Activity", "setting": "Mus musculus", "value": "Active"}]}
{"smiles": "Nc1ccc(-c2cc(=O)c3cc(F)ccc3o2)cc1", "values": [{"measurement": "Ki", "setting": "[1]", "value": 260, "unit": "nM"}]}
{"smiles": "Nc1ccc(-c2cc(=O)c3cc(OCCOCCOCCF)ccc3o2)cc1", "values": [{"measurement": "Ki", "setting": "[1]", "value": 234, "unit": "nM"}]}
